ChEMBL document CHEMBL1123365, “Synthesis and opioid antagonist potencies of naltrexamine bivalent ligands with conformationally restricted spacers” (1986)

Columns and labels:
[1] = Ratio of IC50 of compound in presence of ethylketazocine (EK) on the electrically stimulated guinea pig ileal longitudinal muscle (GPI) to that of IC50 of control value; format: functional
Outline: (§1)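 Guinea pig ileal longitudinal muscle (GPI) strip. Ligand at 5 nM was preincubated with the tissue for 30 min, then an ethylketazocine (κ-selective) concentration-response curve was run. The IC50 ratio is the EK IC50 with antagonist over the control EK IC50 in the same GPI preparation. Relative potency is expressed against the monovalent reference ligand. Mean ± SE, n = 3.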

[2] = species on record: Cavia porcellus; assay: Compound was tested for its antagonistic activity with morphine on the electrically stimulated guinea pig ileal longitudinal muscle (GPI).; format: functional, Muscle tissue
Outline: (§2)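 Guinea pig ileal longitudinal muscle (GPI) strip. Each ligand at 5 nM was incubated with the tissue for 30 min before a morphine (μ-selective) concentration-response curve was run. The IC50 ratio is the morphine IC50 with antagonist divided by the control IC50 in the same preparation. Relative potency is the ratio relative to the monovalent reference ligand. Mean ± SE of three determinations.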

[3] = Ratio of IC50 of compound in presence of morphine on the electrically stimulated guinea pig ileal longitudinal muscle (GPI) to that of IC50 of control value; format: functional; outline: as §2
[4] = species on record: Cavia porcellus; assay: Compound was tested for its antagonistic activity with ethylketazocine (EK) activity on the electrically stimulated guinea pig ileal longitudinal muscle (GPI).; format: functional, Muscle tissue; outline: as §1

| SMILES | Ratio [1] | Relative potency [2] | Ratio [3] | Relative potency [4] |
| --- | --- | --- | --- | --- |
| O=C(/C=C/C(=O)NCC(=O)NCC(=O)NCC(=O)NCC(=O)NC1CCC2(O)C3Cc4ccc(O)c5c4C2(CCN3CC2CC2)C1O5)NCC(=O)NCC(=O)NCC(=O)NCC(=O)NC1CCC2(O)C3Cc4ccc(O)c5c4C2(CCN3CC2CC2)C1O5 (stereo not given) | 3.3 | 9.9 | 22.7 | 2.2 |
| O=C(/C=C/C(=O)NCC(=O)NC1CCC2(O)C3Cc4ccc(O)c5c4C2(CCN3CC2CC2)C1O5)NCC(=O)NC1CCC2(O)C3Cc4ccc(O)c5c4C2(CCN3CC2CC2)C1O5 (stereo not given) | 6.6 | 3.6 | 8.2 |  |
| O=C(/C=C/C(=O)NC1CCC2(O)C3Cc4ccc(O)c5c4C2(CCN3CC2CC2)C1O5)NC1CCC2(O)C3Cc4ccc(O)c5c4C2(CCN3CC2CC2)C1O5 (stereo not given) | 3.4 | 2.1 | 4.8 | 2.3 |
| O=C(/C=C/C(=O)NCC(=O)NCC(=O)NC1CCC2(O)C3Cc4ccc(O)c5c4C2(CCN3CC2CC2)C1O5)NCC(=O)NCC(=O)NC1CCC2(O)C3Cc4ccc(O)c5c4C2(CCN3CC2CC2)C1O5 (stereo not given) | 19.6 | 43 | 100 | 13.1 |
